# STAT1 activator: increases IFN-gamma driven STAT1 reporter signal; NIH 3T3 STAT1-luciferase reporter, luminescence; 100% = IFN-gamma alone, no compound; 2.6% of 200,000 active; activation (% of control), % at 5.5 µM;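 active = activation above the screen-wide mean activation plus 3 SD, cut at about 130% in these data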;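 note: raw ratio to IFN-gamma control signal so 100% means no change and 0% no light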
# Pf gametocyte: inhibitors of late stage P. falciparum gametocyte viability; inhibition, % at 10.9 µM; 0.065% of 150,000 active; P. falciparum stage V gametocytes, ATP luminescence, 24 h;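 active = inhibition above the mean plus 3 SD of compounds within the control limits, set per campaign, cut at about 38% in these data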;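 note: 0% = DMSO wells and 100% = medium only without gametocytes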
# NF-kB neuron act: NF-kB expression increase, human neuronal cells | NF-kB reporter expression; stronger effect = higher value | fold change at 12.5 µM | 1.6% of 190,000 active; in the data active = fold change above about 3.3
# FLuc act counter: affects firefly luciferase, flagging false hits in luciferase stimulation screens; P08659; ATPlite luciferase biochemical, luminescence, 10 min; 0 = ATP-free wells, 1 = DMSO control; activation factor at 10 µM; 200,000 tested, under 10 active; AID 1027;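 active = luciferase activation factor, scaled between plate controls, of at least 2 with compound at 10 µM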
# Target sequence (P08659 whole entry, looked up): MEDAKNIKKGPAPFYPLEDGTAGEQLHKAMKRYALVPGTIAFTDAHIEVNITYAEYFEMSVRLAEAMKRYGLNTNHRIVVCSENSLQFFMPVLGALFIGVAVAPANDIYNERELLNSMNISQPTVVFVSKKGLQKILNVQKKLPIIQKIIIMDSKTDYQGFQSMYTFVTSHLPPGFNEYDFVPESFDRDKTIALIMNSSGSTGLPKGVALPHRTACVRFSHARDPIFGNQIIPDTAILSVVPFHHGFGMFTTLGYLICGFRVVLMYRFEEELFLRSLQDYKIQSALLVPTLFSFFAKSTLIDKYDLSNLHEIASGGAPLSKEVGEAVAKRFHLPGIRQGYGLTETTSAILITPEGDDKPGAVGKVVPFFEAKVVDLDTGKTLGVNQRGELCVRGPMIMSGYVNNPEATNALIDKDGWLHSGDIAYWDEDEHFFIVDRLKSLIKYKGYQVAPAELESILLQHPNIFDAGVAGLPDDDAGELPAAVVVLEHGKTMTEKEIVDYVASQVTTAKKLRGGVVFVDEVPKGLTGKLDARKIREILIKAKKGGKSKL
#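 Assay system: Luciferase/luciferin detection reagent, cell-free biochemical luciferase assay / Read-out: luciferase activation / Benchmarks: No-ATP low control, compound-free enzyme-plus-ATP high control / Medium: PBS buffer for ATP / Detection: luminescence measurement of luciferase light output / Schedule: 10 min at ambient temperature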
# FLuc inhib CS: Photinus pyralis luciferase inhibition counter-screen | P08659 | ATPLite firefly luciferase biochemical luminescence, 10 min | inhibition, % at 10 µM | 1.5% of 200,000 active | AID 1006;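 active = inhibition above about 50% when tested at 10 µM, limit read from the data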
# APP 5'UTR act: APP 5'UTR luciferase reporter activation | 1% of 190,000 active | SH-SY5Y APP 5'UTR luciferase reporter, luminescence; zero percent = DMSO vehicle wells | activation, % at 2 µM;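 active = activation above a set limit, based on mean plus 3 SD of controls, cut at about 140% in these data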
# * marks the source's active call; other numbers are inactive results; x = not tested or not shown. This is a sample that favours compounds with a hit; in the whole collection about 3.5% have one here.
SMILES,STAT1 activator,Pf gametocyte,NF-kB neuron act,FLuc act counter,FLuc inhib CS,APP 5'UTR act
O=C(O)c1cc(N/N=C/c2ccc(OCc3ccccc3)cc2)ccc1Cl,134.0*,x,2.62,0.9,8.0,104.5
O=C(NC1CCN(S(=O)(=O)c2cccc(F)c2)CC1)c1ccc(F)cc1,x,-5.2,x,x,x,x
C[C@H](CO)N1C[C@H](C)[C@@H](CN(C)C(=O)Nc2ccc3c(c2)OCO3)Oc2ccc(NC(=O)CCN3CCOCC3)cc2C1=O,x,9.2,x,x,x,x
Nc1nc2nccc(-c3ccc(Cl)cc3)n2n1,120.9,-18.1,1.55,0.5,51.3*,-1.1
O=C(NCc1ccc(F)cc1)C1CCCN1C(=O)Nc1cccc(F)c1 (configuration not stated),x,4.1,x,x,x,x
CCCCc1c(C)nc2ccc(C(=O)OCC)cc2c1Cl,105.9,21.2,1.28,1.1,-5.1,11.4
CCOC(=O)C1(Cc2cccc(OC)c2)CCCN(C(=O)c2cc(C)[nH]n2)C1 (configuration not stated),140.5*,5.0,2.55,1,-2.2,34.4
CCOC(=O)C1=C(c2ccccc2)O/C(=C(/C#N)C(F)(F)F)S1,79.4,x,8.62*,1.1,-8.9,-16.8
COc1cccc(NC(C)(C)c2nnnn2-c2c(C)cccc2C)c1,x,-23.9,x,x,x,x
C/C(=N\NC(=O)c1ccn[nH]1)c1cn(C)nc1C,129.1*,x,1.84,0.5,54.1*,55.1
C/C(O)=C\c1nc2ccccc2oc1=O,95.6,-22.8,3.6*,1,-4.6,-1.0
Cc1nc2ccc(Br)cn2c1C(=O)N/N=C\c1ccccc1Cl,x,-5.4,x,x,x,x
Cc1cc([N+](=O)[O-])ccc1NC(=O)c1ccco1,104.0,9.7,1.56,1,-1.3,0.1
N/C(=N\OC(=O)c1ccccc1[N+](=O)[O-])c1cccnc1,109.9,6.6,1.64,0.6,37.3,41.1
CCOC(=O)c1c(-c2ccccc2)nc2ccc(C)cn12,137.9*,-10.0,2.2,0.9,9.8,66.0
Cc1ccnc(SCc2nc3ccccc3s2)n1,130.2*,20.0,1.92,0.8,16.2,105.7
Cc1c(C(=O)NCc2cccnc2)oc2ccc(S(=O)(=O)N3CCCC(C)C3)cc12 (configuration not stated),99.8,x,0.89,1.1,-6.9,2.9
COc1ccc(/C=N/N=C(\N)c2nonc2N)cc1,73.1,x,9.41*,0.5,51.8*,191.0*
Cn1cc(Cl)c(C(=O)Nc2nc3ccc([N+](=O)[O-])cc3s2)n1,105.0,24.3,1.84,0.9,13.1,18.1
CNC(=S)N1CCN(c2ccc(OC)cc2)CC1,106.4,x,1.12,1.1,-5.4,3.0
Cc1nc2ccc(NC(=O)c3ccc4ccccc4n3)cc2s1,134.9*,-25.1,2.32,0.8,15.1,75.7
O=C(Nc1ccc(N2CCCCC2)cc1)c1ccccc1,95.2,x,5.7*,0.1,87.8*,164.0*
Cc1c(=O)n(OCc2ccccc2F)c2ccccc2[n+]1[O-],96.6,x,5.19*,1,-2.6,-17.9
COc1ccccc1CNC(=O)CNCCc1ccc(OC)c(OC)c1,x,-10.2,x,x,x,x
CC(C)Sc1nc2sc(-c3ccccc3)cc2c(=O)n1N,107.2,x,1.16,1.1,-5.1,20.2
SMILES,STAT1 activator,Pf gametocyte,NF-kB neuron act,FLuc act counter,FLuc inhib CS,APP 5'UTR act
CC1=NC(=O)C(N=Nc2ccccc2C)N1c1ccccc1 (configuration not stated),105.9,x,x,x,x,13.4
CCOc1ccc(C(=O)Nc2cc(NC(=O)c3ccc(OCC)c(Cl)c3)cc(C(=O)O)c2)cc1Cl,100.9,6.6,3.68*,1,-2.1,13.1
N/C(=N\OC(=O)c1ccc(Br)cc1)c1cccc([N+](=O)[O-])c1,x,7.2,x,x,x,x
OCC1(Cc2ccc(F)cc2)CCCN(CCc2ccccc2)C1 (configuration not stated),x,3.4,x,x,x,x
CCCCSc1nnc(CSc2ncccn2)n1C,105.8,-2.1,1.7,1,-0.1,8.0
O=C(c1cc(COc2ccc(F)cc2F)on1)N1CCSCC1,137.6*,-0.8,2.56,1,1.7,64.5
CC(C)CN(C)C(=O)CCc1nnc(Cc2cccc(C(F)(F)F)c2)o1,133.2*,-1.6,2.1,1,-4.6,66.0
NC(=O)c1ccc(NC(=O)CSc2nnc(-c3ccncc3)n2Cc2ccco2)cc1,x,-15.3,x,x,x,x
CC(SCc1ccccc1)C(=O)Nc1ccccc1 (configuration not stated),x,0.3,x,x,x,x
Cc1ccc(O)c(NC(=O)CCC2CCCCC2)c1,112.1,x,4.12*,0.6,39.7,63.8
COc1cccc(-c2cc(C(=O)N3C(C)CCCC3C)no2)c1 (configuration not stated),136.4*,x,3.31*,0.9,13.9,71.4
Cc1cccn2c(=O)c(C=C(C#N)C#N)c(N3CCN(C)CC3)nc12,x,-2.3,x,x,x,x
COc1ccc(NC(=O)c2cc(C(C)C)on2)c(OC)c1,138.4*,x,2.62,0.9,8.5,53.0
Cc1ccc(-c2cc(=O)c3cc(F)ccc3[nH]2)cc1,103.7,x,1.82,0.8,19.5,6.1
COC(=O)c1c(-c2ccc(F)cc2)csc1NC(=O)c1ccco1,145.6*,x,1.37,0.9,13.5,34.9
CCN(CC)c1ccc(C=Nc2ccccc2C)c(O)c1,101.9,-1.6,1.53,0.5,53.4*,-8.0
CCOC(=O)COc1ccc2c3c(c(=O)oc2c1C)CCC3,91.9,x,4.78*,1,-0.2,5.5
Cc1cc(=O)n2[nH]c(-c3ccc(F)cc3)cc2n1,122.7,0.7,2.36,0.8,15.7,21.6
CC1CCN(S(=O)(=O)c2ccc(N=NC3=C(O)CC(C)(C)CC3=O)cc2)CC1,96.5,43.6*,1.16,1.1,-5.2,-14.3
Cc1cc(C(=O)N2CCc3c([nH]c4ccccc34)C2c2cccc(Cl)c2)nn1C (configuration not stated),98.8,11.0,0.8,1,-0.6,-6.0
CCOC(=O)C1CCCN(C(c2ccccn2)c2c(C)[nH]c3ccccc23)C1 (configuration not stated),94.3,-1.2,0.84,1.1,-8.2,-2.7
Cc1ccc(C(=O)Nc2ccc(N3CCCC3)cc2)cc1,139.9*,6.9,1.02,0.8,16.0,108.6
O=C(COC(=O)COc1cccc2ccccc12)NCC(F)(F)F,96.8,x,1.48,1,-3.1,13.7
COc1ccccc1CNC(=O)CSc1ccsc1[N+](=O)[O-],136.8*,-19.3,2.53,1,-0.6,59.6
O=C(NCC1CCCO1)C1CC1(c1ccccc1)c1ccccc1 (configuration not stated),100.7,-3.5,1,1,-3.5,11.0
C/C(=N\NC(=O)Nc1ccccc1)c1ccccc1,108.5,8.9,1.14,1,-2.7,72.9
CN(C)c1ccc(-c2cc([C@H]3[C@@H]4C=CCC[C@@]4(C)C(=O)N3Cc3ccccc3)ccc2F)cc1,x,-57.1,x,x,x,x
Cc1cc(C(=O)CN2CCCC(C)C2)c(C)n1-c1ccc(F)cc1 (configuration not stated),142.7*,-4.6,0.91,1,-1.8,17.7
